Tests used:
[1] = molecular target: Opioid receptors; mu & kappa (Homo sapiens) (UniProt P41145+P35372); test: Relative affinity for kappa 1 and mu opioid receptors; type: protein assay
In short: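 Ratio of Ki at KOR, from 3H-U-69,593 competition in guinea pig cerebellum, to Ki at MOR, from 3H-DAMGO competition on hMOR-1 in CHO cells.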

[2] = molecular target: Kappa-type opioid receptor (Cavia porcellus, UniProt P41144); test: Displacement of 3H-U-69,593 from Opioid receptor kappa 1 in guinea pig cerebellum preparation; type: tissue-based
Sequence of Kappa-type opioid receptor (P41144 whole entry): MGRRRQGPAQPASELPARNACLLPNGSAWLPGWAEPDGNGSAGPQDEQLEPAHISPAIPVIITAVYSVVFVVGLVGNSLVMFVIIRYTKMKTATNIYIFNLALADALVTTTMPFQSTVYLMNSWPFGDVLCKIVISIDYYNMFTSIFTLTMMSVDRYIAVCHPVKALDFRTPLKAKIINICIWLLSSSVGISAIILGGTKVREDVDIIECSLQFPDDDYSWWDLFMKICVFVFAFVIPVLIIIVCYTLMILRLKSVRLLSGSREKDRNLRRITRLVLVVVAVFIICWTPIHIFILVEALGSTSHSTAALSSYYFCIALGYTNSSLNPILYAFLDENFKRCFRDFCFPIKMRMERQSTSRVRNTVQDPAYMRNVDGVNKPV

Mu-type opioid receptor [3] = molecular target: T1, Mu-type opioid receptor (Homo sapiens, UniProt P35372); test: Displacement of [3H]DAMGO from human Opioid receptor mu 1 expressing CHO cells; type: cell-based
T1 sequence (P35372 whole entry): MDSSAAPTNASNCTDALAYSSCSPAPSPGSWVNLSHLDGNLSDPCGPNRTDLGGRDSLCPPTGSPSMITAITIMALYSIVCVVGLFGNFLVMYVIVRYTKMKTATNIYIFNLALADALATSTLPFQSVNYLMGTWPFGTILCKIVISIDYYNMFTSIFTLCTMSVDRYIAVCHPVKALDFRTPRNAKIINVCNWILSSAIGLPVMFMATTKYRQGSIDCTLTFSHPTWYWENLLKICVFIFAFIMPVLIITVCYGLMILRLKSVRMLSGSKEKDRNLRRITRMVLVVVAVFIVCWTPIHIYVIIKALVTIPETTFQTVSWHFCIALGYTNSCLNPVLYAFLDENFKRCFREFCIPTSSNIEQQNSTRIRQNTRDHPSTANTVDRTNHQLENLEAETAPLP

[4] = molecular target: Delta-type opioid receptor (Homo sapiens, UniProt P41143); test: Displacement of [3H]diprenorphine from human Opioid receptor delta 1 epressing HEK293 cells; type: cell-based
Sequence of Delta-type opioid receptor (P41143 whole entry): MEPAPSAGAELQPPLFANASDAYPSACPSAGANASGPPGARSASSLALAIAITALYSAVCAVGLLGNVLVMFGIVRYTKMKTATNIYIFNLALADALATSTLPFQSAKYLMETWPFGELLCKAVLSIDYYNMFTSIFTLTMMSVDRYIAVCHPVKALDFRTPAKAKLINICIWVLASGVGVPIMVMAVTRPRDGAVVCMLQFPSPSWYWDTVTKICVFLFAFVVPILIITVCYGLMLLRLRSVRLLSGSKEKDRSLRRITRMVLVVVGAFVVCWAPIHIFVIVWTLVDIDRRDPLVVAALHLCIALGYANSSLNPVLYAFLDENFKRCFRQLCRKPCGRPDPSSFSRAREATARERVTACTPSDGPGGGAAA
In short: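 Human DOR-1 stably transfected into HEK-293 cells; competition binding against 3H-diprenorphine. Mean ± SD of duplicate measurements.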

Mu-type opioid receptor [5] = molecular target: T1, Mu-type opioid receptor; test: Efficacy for Opioid receptor mu 1-mediated [35S]GTP-gamma-S incorporation into CHO membrane preparations; type: functional
[6] = molecular target: Opioid receptors; mu & delta (Homo sapiens) (UniProt P41143+P35372); test: Relative affinity for delta and mu opioid receptors; type: protein assay
Sequence of Opioid receptors; mu & delta (Homo sapiens) (P35372 whole entry, looked up): as the sequence (P35372 whole entry) above
Sequence of Opioid receptors; mu & delta (Homo sapiens) (P41143 whole entry, looked up): as the sequence (P41143 whole entry) above

Mu-type opioid receptor [7] = molecular target: T1, Mu-type opioid receptor; test: Compound tested at 10 uM for the ability to induce Opioid receptor mu 1-mediated binding of [35S]GTP-gamma-S to G proteins in CHO membrane preparations; type: functional, cell membranes
In short: (§1)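 Human MOR-1 stably transfected into CHO cells; membrane preparations incubated with GDP and test compound at 10 µM. Specific [35S]GTP-γ-S binding to G proteins is expressed as a percentage of DAMGO-induced specific binding. Mean ± SD of quadruplicate measurements.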

Mu-type opioid receptor [8] = molecular target: T1, Mu-type opioid receptor; test: Specific binding of GTP-gamma -35S to G proteins in CHO membrane preparation stably transfected with human Opioid receptor mu 1 in the presence of GDP and 10 uM compound; type: cell membranes; in short: as §1

Sequence of Opioid receptors; mu & kappa (Homo sapiens) (P35372 whole entry, looked up): as the sequence (P35372 whole entry) above
Sequence of Opioid receptors; mu & kappa (Homo sapiens) (P41145 whole entry, looked up): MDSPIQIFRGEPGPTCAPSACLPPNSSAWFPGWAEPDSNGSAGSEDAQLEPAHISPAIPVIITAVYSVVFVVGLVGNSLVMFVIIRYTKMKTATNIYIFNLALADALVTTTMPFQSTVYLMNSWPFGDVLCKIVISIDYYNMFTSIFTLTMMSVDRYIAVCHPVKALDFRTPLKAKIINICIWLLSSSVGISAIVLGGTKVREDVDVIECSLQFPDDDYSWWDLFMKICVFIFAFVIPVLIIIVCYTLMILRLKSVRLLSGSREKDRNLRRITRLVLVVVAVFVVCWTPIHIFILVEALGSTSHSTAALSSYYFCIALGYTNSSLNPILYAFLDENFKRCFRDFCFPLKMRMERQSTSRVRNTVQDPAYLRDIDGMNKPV

SMILES	Ratio [1]	Ki [2]	Ki (Mu-type opioid receptor [3])	Ki [4]	GTP-gamma35S bound (Mu-type opioid receptor [5])	Ratio [6]	EC50 (Mu-type opioid receptor [7])	GTP-gamma35S bound (Mu-type opioid receptor [8])	Ki (Mu-type opioid receptor [3]; cho)	Ki ([4]; hek293)
Cc1cc(O)cc(C)c1C[C@H](N)[C@@H](O)C/C=C/[C@@H](O)[C@@H](Cc1ccccc1)C(=O)N[C@@H](Cc1ccccc1)C(N)=O	49	0.021 µM	0.00042 µM	0.036 µM	75%	86	0.0079 µM			
Cc1cc(O)cc(C)c1C[C@H](N)[C@H](O)C/C=C/[C@@H](O)[C@@H](Cc1ccccc1)C(=O)NCCc1ccccc1	96	0.069 µM	0.00072 µM	0.066 µM	27%	91				
Cc1cc(O)cc(C)c1C[C@H](N)[C@H](O)C/C=C/[C@H](O)[C@@H](Cc1ccccc1)C(=O)NCCc1ccccc1	210	0.051 µM	0.00024 µM	0.123 µM	49%	510	0.049 µM			
Cc1cc(O)cc(C)c1C[C@H](N)[C@@H](O)C/C=C/[C@H](O)[C@@H](Cc1ccccc1)C(=O)N[C@@H](Cc1ccccc1)C(N)=O	130	0.022 µM	0.00017 µM	0.04 µM	35%	230				
Cc1cc(O)cc(C)c1C[C@H](N)[C@H](O)C/C=C/[C@H](O)[C@@H](Cc1ccccc1)C(=O)N[C@@H](Cc1ccccc1)C(N)=O	13	0.015 µM	0.0012 µM	0.046 µM	14%	38				
Cc1cc(O)cc(C)c1C[C@H](N)[C@@H](O)C/C=C/[C@H](O)[C@@H](Cc1ccccc1)C(=O)O[C@H](CO)Cc1ccccc1	190	0.085 µM	0.00044 µM	0.017 µM		39		62%		
Cc1cc(O)cc(C)c1C[C@H](N)[C@@H](O)C/C=C/[C@H](O)[C@@H](Cc1ccccc1)C(=O)NCCc1ccccc1	140	0.042 µM	0.00029 µM	0.099 µM	40%	340				
NC(=O)[C@H](Cc1ccccc1)NC(=O)[C@H](Cc1ccccc1)NC(=O)[C@@H]1CCCN1C(=O)[C@@H](N)Cc1ccccc1		10.4 µM					0.031 µM		0.00069 µM	[…]
Cc1cc(O)cc(C)c1C[C@H](N)[C@@H](O)C/C=C/[C@H](O)[C@@H](Cc1ccccc1)C(=O)OCCc1ccccc1			0.00024 µM	0.056 µM	79%		0.0042 µM			
Cc1cc(O)cc(C)c1C[C@H](N)[C@@H](O)C/C=C/[C@H](O)[C@@H](Cc1ccccc1)C(=O)O[C@@H](Cc1ccccc1)C(N)=O	280	0.126 µM		0.021 µM	47%	46				
Cc1cc(O)cc(C)c1C[C@H](N)[C@H](O)C/C=C/[C@@H](O)[C@@H](Cc1ccccc1)C(=O)N[C@@H](Cc1ccccc1)C(N)=O	16	0.025 µM	0.0016 µM	0.085 µM	43%	53				
NC(=O)[C@H](Cc1ccccc1)NC(=O)[C@H](Cc1ccccc1)NC(=O)[C@H]1CCCN1C(=O)[C@@H](N)Cc1ccccc1	[…]				100%	[…]				
Cc1cc(O)cc(C)c1C[C@H](N)[C@@H](O)C/C=C/[C@H](O)[C@@H](Cc1ccccc1)C(=O)N[C@H](CO)Cc1ccccc1	430	0.069 µM	0.00016 µM	0.054 µM	44%	340				
Cc1cc(O)cc(C)c1C[C@H](N)[C@@H](O)C/C=C/[C@@H](O)[C@@H](Cc1ccccc1)C(=O)NCCc1ccccc1	170	0.064 µM	0.00037 µM	0.026 µM	48%	70				
Cc1cc(O)cc(C)c1C[C@H](N)[C@@H](O)C/C=C/[C@@H](O)[C@H](Cc1ccccc1)C(=O)NCCc1ccccc1	94	0.06 µM	0.00064 µM	0.119 µM	52%	190				
Cc1cc(O)cc(C)c1C[C@H](N)[C@@H](O)C/C=C/[C@@H](O)[C@H](Cc1ccccc1)C(=O)N[C@@H](Cc1ccccc1)C(N)=O	41	0.05 µM	0.0012 µM	0.23 µM	32%	190				

— ChEMBL document CHEMBL1145973 (J Med Chem, 2003)
